Measured values from the EternaBench riboswitch data.

Tested on: MS2 coat protein
Test: apparent Kd, MS2 coat protein; higher = weaker binding; RNA-MaP array; FMN 200 µM where present
In short: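 Two titrations, one without ligand and one with constant ligand, were run with SNAP-549-labelled MS2 coat protein from 0.7 or 1.5 nM, doubling to 3 µM. The targets were designs transcribed by stalled E. coli RNA polymerase on Illumina sequencing-chip clusters, in 100 mM Tris-HCl pH 7.5, 80 mM KCl, 4 mM MgCl2, BSA, DTT, yeast tRNA and Tween-20. The apparent Kd is the median of filtered per-cluster binding-curve fits, with green signal normalised to red-channel RNA signal and control-cluster median Fmax.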

[1] = designed as: ON switch for flavin mononucleotide, no ligand
[2] = ligand present: flavin mononucleotide, designed as: ON switch for flavin mononucleotide
[3] = designed as: OFF switch for flavin mononucleotide, no ligand
[4] = ligand present: flavin mononucleotide, designed as: OFF switch for flavin mononucleotide

Sequence | apparent Kd [1] | apparent Kd [2] | apparent Kd [3] | apparent Kd [4]
ACAUGAGGAUCACCCAUGUUAAGCGAGGAUAUUUGACUGCACAUGAGGUUCGCCCAUGUCCUGCCGAAGAAGGUGCGAAUAAUU | 54.2 nM | 17.6 nM | – | –
AAAUUCCUCACAGGAUAUCCUACAUGAGGAUCACCCAUGUACUAACUGAGCGAAUUGCAACAAAAGGAGAAGGGUGAGGUGAAG | 31.5 nM | 6.35 nM | – | –
CCACGUCACAUCUACAUGAGGAUCACCCAUGUCAAAAGACAUGAGGAUAUGCUACCUAAUUGGUAGCAGAAGGCAUGGACGUGG | 982 nM | 64.4 nM | – | –
CUGUAGUCAGGAUAUACAUGAGGAUCACCCAUGUAAAAUUUUAAUUUAAUUUGAAGGUGUAGAAGGGACCAGUU | – | – | 34.3 nM | 32.9 nM
AGCAGACGAGGAUAUAGAUUAAAUGACAUGAGGAUCACCCAUGUGAUCGAUCUAUUUUAUUUAGAAGGUGUCUGCU | – | – | 18.1 nM | 32.3 nM
AUGCGACAUGAGGAUCACCCAUGUGAGGAUAUGGCCUGUUUGGCGUGUGCUGGCUCUGUCAGAAGGCGCGUGGG | – | – | 103 nM | 270 nM
CUUGUGUUAGGAUAUGCGUUUCCGGUGCGUCACUGGAUCUGGCAGAAGGGACAUGAGGAUCACCCAUGUUUGGC | – | – | 38.7 nM | 31 nM
GGAUCACAAAGUGAUCCAAUACGAACAUGAGGAUCACCCAUGUAGGAUAUGCUACUCAAAGAGUAGCAGAAGGACAUGUGCCUU | – | – | 35.4 nM | 296 nM
UACAGACAUGAGGAUCACCCAUGUAAGGAUAUCGGUACUGAUGGUAUAAUCUACUCAGCGAGAAGGUACAGUGU | – | – | 33.6 nM | 33.2 nM
GUAUACGAUGAGGAUAUAUGAUAUCAAAGCAUCAUAGAAGGCAUCACAUGAGGAUCACCCAUGUGAUCUUCUAG | – | – | 15.7 nM | 52.6 nM
CCGGAAACGGGUAGCUGUACAUGAGGAUCACCCAUGUGAUCAGAGGAUAUGGAUCCUAAUUGGAUCCAGAAGGCUGUCAGCUAC | 119 nM | 29.1 nM | – | –
UACAUGAGGAUCACCCAUGUUUUGUCGUGUAUGGUAUUUAUCUAGGAUAUCAAUUUACUUAUUUAUGAGAAGGAGAAUAUUAAU | – | – | 32.4 nM | 31.3 nM
GGUACCAACACAGGAUAUGCAAUCCUUUGGGUUGCAGAAGGGUGAAAACAUGAGGAUCACCCAUGUGGUACCGGGCGUGAGCCC | 473 nM | 39.8 nM | – | –
ACAAGAUCAGGAUAUACAUGAGGAUCACCCAUGUAUAUAAAAAAAGGGCCUUCUACAUGUAGAAGGGAUCUUGU | – | – | 13.8 nM | 13.7 nM
AGUCGGCGAGGAUAUACAUGAGGAUCACCCAUGUAUGAUCCUAGACCUGUAGGUCCAUGUAGAAGGCGCUGACA | – | – | 63.6 nM | 29.1 nM
AAUUUACAGGUAGGAUAUACAUGAGGAUCACCCAUGUAAUCAUAUGAUAUUUUUUUUGUAUGAGUGUAGAAGGACCAAAUAAAA | – | – | 9.75 nM | 8.48 nM
AGACGCAUGCAGAAGGACGACAUGAGGAUCACCCAUGUGGUCGGUAGGGUCGUAGGAUAUGCAAGGCGUUGCGAGCCAACUGUG | – | – | 118 nM | 26.9 nM
UUUUAACAUGAGGAUCACCCAUGUGAGGAUAUCGAAAUUUAUAUUAAUAUUUUUAUUUCGAGAAGGCACAUUUU | – | – | 144 nM | 166 nM
GCUCGAUGCGCUGAGCACAUGAGGAUCACCCAUGUAAAAUGUCAGGAUAUUUACGUGCUUUAUGUAGAGAAGGGACUAUCGAGC | 60.5 nM | 24.1 nM | – | –
GCGCGCGCAGGAUAUACAUGAGGAUCACCCAUGUAGCGCGCGCGUAUUUGUGUGUGUUGUAGAAGGGUGUGUGU | – | – | 20 nM | 18.2 nM
CCGGAAACGGGUAGCUGUACAUGAGGAUCACCCAUGUGAUCAUAGGAUAUGGAUCCUAAUUGGAUCCAGAAGGAUGUCAGCUAC | 163 nM | 580 nM | – | –
GUCAGCUCGUGAGGAUAUACAUGUGCUGGAUACAGCAUUAAAUAAUUCACAUGAGGAUCACCCAUGUAGAAGGCACGAGCUGAU | – | – | 17.9 nM | 42.9 nM
GGUGGGUUGCUGCCGGCACAUGAGGAUCACCCAUGUUUUGGGAAGGAUAUGGUACCUUUUUGGUGCCAGAAGGUCCCGUUGGUG | 733 nM | 1000 nM | – | –
